High-throughput results (PubChem)
Hits are enriched below; roughly 9.4% of the tested compounds scored in any of these assays.
L major viab: inhibitors of Leishmania major promastigote growth; inhibition, % at 10 µM; AID 1063; Leishmania major promastigotes, resazurin fluorescence viability; hit rate 9% among 200,000; in the data active = inhibition above about 50%;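 also: promastigotes grown with compound for 44 hours at 28 °C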
Mdm2 MdmX PPI: human Mdm2/MdmX binding inhibition; SaOS-2 split-luciferase Mdm2/MdmX complementation, luminescence; hit rate 3% among 330,000; inhibition, % at 8 µM; O15151+Q00987;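 active = inhibition of at least 50% at 8 µM in the primary screen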
Target sequence (O15151 whole entry, looked up): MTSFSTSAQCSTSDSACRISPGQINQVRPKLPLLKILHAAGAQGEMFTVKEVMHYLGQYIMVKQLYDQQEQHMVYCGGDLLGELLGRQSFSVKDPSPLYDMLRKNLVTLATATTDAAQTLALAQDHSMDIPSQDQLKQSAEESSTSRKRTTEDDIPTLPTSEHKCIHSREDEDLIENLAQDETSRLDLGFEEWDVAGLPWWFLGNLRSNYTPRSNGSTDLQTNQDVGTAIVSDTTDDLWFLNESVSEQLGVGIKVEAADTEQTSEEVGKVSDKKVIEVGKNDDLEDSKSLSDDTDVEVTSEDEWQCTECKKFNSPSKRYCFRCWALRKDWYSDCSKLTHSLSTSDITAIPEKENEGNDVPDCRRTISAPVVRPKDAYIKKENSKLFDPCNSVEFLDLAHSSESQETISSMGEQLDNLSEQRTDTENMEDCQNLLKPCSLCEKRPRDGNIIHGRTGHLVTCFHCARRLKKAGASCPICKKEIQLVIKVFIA
Target sequence (Q00987 whole entry, looked up): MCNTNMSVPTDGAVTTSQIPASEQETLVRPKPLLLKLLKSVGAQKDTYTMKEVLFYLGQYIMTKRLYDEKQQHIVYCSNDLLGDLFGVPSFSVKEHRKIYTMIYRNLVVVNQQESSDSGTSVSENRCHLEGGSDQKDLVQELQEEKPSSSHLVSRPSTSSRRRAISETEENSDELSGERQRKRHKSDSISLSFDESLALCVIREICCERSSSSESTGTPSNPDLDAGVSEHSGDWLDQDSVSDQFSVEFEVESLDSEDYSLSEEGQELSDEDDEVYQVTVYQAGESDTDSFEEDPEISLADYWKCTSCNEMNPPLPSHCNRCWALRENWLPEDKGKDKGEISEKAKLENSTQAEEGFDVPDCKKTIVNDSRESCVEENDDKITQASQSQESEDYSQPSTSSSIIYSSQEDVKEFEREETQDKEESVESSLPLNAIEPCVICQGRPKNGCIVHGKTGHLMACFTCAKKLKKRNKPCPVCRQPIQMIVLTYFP
T cruzi repl: blocks replication of Trypanosoma cruzi | hit rate 1.4% among 300,000 | inhibition, % (test concentration not listed) | AID 1885 | T. cruzi beta-gal in NIH3T3, luminescence, 90 h;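 active = mean inhibition across valid replicates above about 55%, limit read from the data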;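 also: signal also drops with host cell toxicity which is not excluded here; 0% = plate median of DMSO wells and 100% = zero luminescence signal; higher percent means less beta-gal luminescence so fewer parasites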
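Assay system: NIH/3T3 host cells with β-galactosidase reporter T. cruzi; input: 5,000 host fibroblasts per well; compound: single 50 nL compound addition per well in DMSO; timing: ≥90 h infection period, 3 h prior cell attachment; measured by: GalScreen β-gal luminescence, detergent lysis, 60 min; evaluation: percent inhibition of parasite-derived β-gal signal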
CSC inhib: blocks cancer stem cells | AID 2717 | hit rate 1.1% among 300,000 | inhibition, % at 7.5 µM | cancer stem cell-like cells viability, luminescence; in the data active = inhibition above about 75%; tested in HMLE shEcad cells
SKKanGAS inh: blocks kanamycin growth of S. pyogenes SKKanGAS strain; BacTiter-Glo, 6 h; inhibition, % at 7.5 µM; hit rate 1.3% among 300,000;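 active = mean replicate score, as percent of positive control median, at least 50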;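 also: strain carries kanamycin resistance gene driven by streptokinase promoter and grows in 40 µg/ml kanamycin; loss of luminescence reflects streptokinase promoter inhibition or plain growth inhibition; 0% = median of DMSO wells and 100% = positive control at its reference dose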
Beta cell apopt: blocks beta cell apoptosis; INS-1E cytokine-induced death, ATP luminescence, 48 h; percent of positive-control rescue, neutral wells zero; protection from apoptosis, % (concentration not given with the values); hit rate 0.8% among 300,000;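 active = Every replicate reaches about 75%, or at least half do and their mean reaches it too, limit read from the data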;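 also: 0% = cytokine-treated negative control wells and 100% = positive control rescue; higher means more ATP so stronger rescue from cytokine killing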
An asterisk follows results filed as active; ? = inconclusive; . = no result shown.

SMILES	L major viab	Mdm2 MdmX PPI	T cruzi repl	CSC inhib	SKKanGAS inh	Beta cell apopt
COCCN1CCC(CNCc2cn[nH]c2-c2ccc(C)c(C)c2)C1 (stereo unspecified)	3	17	-13	-12	0	-11
O=C(NCCc1c[nH]c2ccccc12)C1CCN(c2nnc(N3CCCC3=O)s2)CC1	84*	14	.	-10	.	-1
COc1cc(C(=O)N(C)CCOc2ccccc2)ccc1OCC(=O)Nc1cccc(C(F)(F)F)c1	.	41	2	1	-6	-4
CCOc1ccccc1NC(=O)C(NCC1CCCCC1)c1ccccc1 (stereo unspecified)	27	30	27	24	55*	2
Cc1ccc(OCCNC(=O)c2cc(C3CC3)nc3c2cnn3C(C)C)cc1	.	13	.	2	.	6
CCN(C(=O)COC(=O)c1ccc(=O)n(Cc2ccccc2)n1)C1CCCCC1	.	16	.	-4	.	-3
c1ccc(-c2onc(-c3ccco3)c2-c2ccc3[nH]ccc3c2)cc1	.	16	25	120*	?	-2
COCc1cc(C)nc(OC)c1C(N)=O	-3	12	-16	1	-1	-15
CC(=O)C1=C(C)NC(SCSc2ccccc2)=C(C#N)C1c1cccnc1 (stereo unspecified)	100*	13	30	23	0	-6
COc1cc2nc(NC(=O)c3ccc(Cl)cc3)[nH]c(=O)c2cc1OC	60*	2	-12	2	21	8
CN(C(=O)COC(=O)c1cc([N+](=O)[O-])ccc1Sc1ccccc1)C1CCS(=O)(=O)C1 (stereo unspecified)	100*	28	1	-10	4	1
OC(COCc1ccc(Cl)cc1)CN1CCCCC1 (stereo unspecified)	.	15	8	7	-1	.
Cc1ccc(NC(=O)Nc2nc3ccccc3s2)cc1NC(=O)Nc1nc2ccccc2s1	.	23	15	28	76*	30
CC1(C)Cc2c(C#N)c(N3CCN(C(=O)c4ccccc4)CC3)nc(Cc3ccccc3)c2CO1	71*	16	30	28	24	12
COc1ccc(/C=C/C(=O)c2c(C)cc(C)[nH]c2=O)c2ccccc12	.	5	11	-2	-1	-8
Clc1ccc(-c2nnc(-c3ccccc3)c(-c3ccccc3)n2)cc1	.	-8	24	85*	25	3
NS(=O)(=O)c1ccc(S(=O)(=O)N(CCc2ccccc2)Cc2ccccn2)cc1	.	8	-2	-8	4	.
Fc1ccccc1C1c2cccn2CCN1C(=S)Nc1ccc(Br)cc1 (stereo unspecified)	23	9	3	24	6	-11
CCSC1(SCC)N=C(N)C2(C#N)C(c3ccccc3)NC3=C(CCC3)C12C#N (stereo unspecified)	12	42	-27	-7	9	-1
Oc1nc(Nc2ccc(F)cc2)sc1/C=C1\C=Nc2ccccc21	.	-9	13	66	55*	8
CCc1ccc(OCC(=O)NCCN(C)C)c(Br)c1	96*	-2	35	-2	-15	5
CC1CCc2ccc(F)cc2N1S(=O)(=O)c1cccs1 (stereo unspecified)	96*	19	6	2	-10	0
COc1ccccc1C(=O)NCC(=O)N/N=C/c1cc(Br)ccc1OCc1ccccc1	18	43	2	1	29	8
C=C(C)C(O)CC/C(C)=C/Cc1c(O)ccc(C(=O)/C=C/c2ccc(O)cc2)c1O (stereo unspecified)	.	47	.	.	.	.
Cc1cc(C(=O)N/N=C/c2ccc(C)s2)n[nH]1	.	-35	2	.	7	-6
SMILES	L major viab	Mdm2 MdmX PPI	T cruzi repl	CSC inhib	SKKanGAS inh	Beta cell apopt
COc1ccc(C)c2sc(N(CCCN(C)C)C(=O)c3ccc(S(=O)(=O)N4CCc5ccccc5C4)cc3)nc12	.	.	50	-7	14	.
Cc1cc(CSc2ccccc2)ccc1NC(=O)c1ccc(CN2CCOCC2)cc1	63*	15	18	34	3	7
Cc1noc(C)c1COC(=O)Cc1ccc(Cl)c(Cl)c1	-4	27	2	-16	10	-3
COc1ccc(C(=O)NNc2ccccc2)cc1	92*	-8	37	131*	-2	2
COc1cc(NC(=O)CN(C)S(=O)(=O)c2ccc(-c3ccc(=O)[nH]n3)s2)cc(OC)c1	.	1	5	-6	4	9
O=C(CCC(=O)N1CCOCC1)NCCc1ccccc1	.	21	.	.	.	-1
On1ccccc1=S	.	.	.	1	.	56
Fc1cccc(CN2CCN3CCCC3C2C2CCCCC2)c1 (stereo unspecified)	89*	14	24	-2	-17	-1
